Lmaj promast – Leishmania major promastigote growth inhibition, primary screen. Leishmania major promastigotes, resazurin fluorescence viability. inhibition, % at 10 µM. actives 9% (n = 200,000); in the data active means inhibition above about 50%;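 further: promastigotes grown with compound for 44 hours at 28 °C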
MPTP block – mitochondrial permeability transition pore inhibitors, primary screen, biochemical, isolated mouse mitochondria, absorbance | Ca2+ swelling absorbance, 30 min | actives 1.4% (n = 360,000) | AID 602449, 2012 | inhibition, % at 10 µM;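 active means inhibition of 50% or more, scaled per plate between neutral and stimulator controls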;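 further: 0% = DMSO wells given calcium and 100% = 1 mM EGTA wells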
DTT redox prof – compounds producing H2O2 with reducing agent – biochemical, NIH compound library profiling, artefact control for MLSCN library redox annotation, primary screen | DTT-dependent redox cycling H2O2, phenol red/HRP absorbance; 100% = 100 µM peroxide control, 0% = buffer | activation, % at 10 µM | actives 0.03% (n = 200,000) | AID 878, 2007;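 active means activation of at least 50% relative to the plate's high and low controls in the primary single-dose screen; inactive means activation below 50%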;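 further: compound incubated with DTT at 0.8 mM final as the reducing agent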
T cruzi repl – inhibitors of intracellular T. cruzi growth, primary screen, luminescence, NIH3T3 host cells | T. cruzi beta-gal in NIH3T3, 90 h | actives 1.4% (n = 300,000) | inhibition, % (test concentration not listed) | AID 1885, 2009;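 active means mean inhibition across valid replicates above about 55%, limit read from the data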;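 further: signal also drops with host cell toxicity which is not excluded here; 0% = plate median of DMSO wells and 100% = zero luminescence signal; higher percent means less beta-gal luminescence so fewer parasites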
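Incubation – ≥90 h infection period, 3 h prior cell attachment · System – NIH/3T3 fibroblasts plus reporter T. cruzi · Doses – compound pinned at 50 nL/well, DMSO · Read-out basis – percent inhibition of parasite-derived β-gal signal · Signal – luminescent β-galactosidase signal after 60 min lysis · Also added – 5000 T. cruzi trypomastigotes/well · Medium – Low-serum DMEM with 2% FBS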
Hep lipid drop – inhibitors of hepatocyte lipid droplet formation, primary screen, imaging, high-throughput imaging, BODIPY stain; AML12 mouse hepatocytes, oleate lipid droplets; inhibition, % at 6.5 µM; AID 1656, 2009; actives 0.4% (n = 240,000);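 active means lipid droplet intensity inhibited by at least 50%, with more than 500 cells counted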
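Technique: fluorescence imaging, 20x objective, two fields per well / Assay system: AML12 hepatocytes (mouse) / Measure: % inhibition of lipid droplet signal / Doses: 6.5 µM single-point dosing / Incubation: overnight exposure / Reagent: 100 µM oleic acid challenge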
* = called active by the depositor; x = no result shown. The full list was thinned out, with hits kept by preference.

SMILES | Lmaj promast | MPTP block | DTT redox prof | T cruzi repl | Hep lipid drop
CN(C)CCCNc1nc(-c2ccc(Cl)cc2)nc2ccccc12 | x | 4 | x | 33 | -18
CCCCc1c(C)c(C#N)c2nc3ccccc3n2c1NCCN(C)C | x | 1 | x | 40 | 0
Cc1cccc(Nc2nc(N3CCCCC3)nc(N3CCCCC3)n2)c1 | 34 | 5 | -2 | 29 | 8
CCCCC(CCC(=O)O)(C(=O)OCC)c1csc(Nc2ccccc2)n1 (stereo unspecified) | -7 | -2 | 0 | 3 | -10
CC1=NN(c2cccc(C(=O)O)c2)C(=O)/C1=C\C=C/c1ccccc1 | 100* | 1 | 0 | -29 | -7
CCN(CC)CCNC(=O)Cn1cnc2sc(C)c(S(=O)(=O)N3CC(C)CC(C)C3)c2c1=O (stereo unspecified) | x | 0 | x | 5 | 0
COc1c2c(cc3ccc(=O)oc13)CCO2 | x | 0 | x | -9 | 10
O=C(NCc1cccnc1)/C(=C/c1ccc(-c2cccc(C(F)(F)F)c2)o1)NC(=O)c1ccccc1 | 84* | 7 | 0 | 35 | x
Cc1c(Cl)cccc1NC(=S)N1CCN(S(=O)(=O)c2cccs2)CC1 | 9 | 0 | -3 | 6 | 9
c1ccc2c(N3CCCCC3)nc(N3CCCC3)nc2c1 | 99* | 32 | 1 | 34 | -26
CC(C)(C)n1nnnc1C(c1cccs1)N1CCCC2(CCCCC2)C1 (stereo unspecified) | 42 | 2 | 1 | 63* | -6
O=C(C[n+]1ccccc1)Nc1ccccc1C(F)(F)F | x | -1 | x | -4 | 2
O=C(NCc1ccncc1)c1ccc(Cl)c(S(=O)(=O)N2CCCCC2)c1 | 2 | -1 | -1 | 13 | 13
Cc1ccc(OCC(=O)N/N=C/c2cc([N+](=O)[O-])ccc2N2CCCCC2)cc1 | 96* | 6 | 0 | 2 | -6
O=[N+]([O-])c1cc(S(=O)(=O)Nc2ccccc2)ccc1N1CCN(c2ccccc2)CC1 | 88* | 1 | 0 | 13 | -21
N#Cc1ccc(OCC(=O)OCC(=O)Nc2sccc2C(N)=O)cc1 | x | 0 | x | x | x
OCCN(CCO)CC(O)COc1ccc(C23CC4CC(CC(C4)C2)C3)cc1 (stereo unspecified) | 100* | -1 | 0 | 7 | 14
CCOCCCNCc1cccc(OCc2ccc(F)cc2)c1 | 99* | 1 | -1 | 24 | -4
O=C(NC1=NCCS1)c1cccc(NC(=O)c2ccco2)c1 | 99* | 0 | 3 | -1 | -3
COC(=O)c1cc(NC(=O)c2ccc(-c3ccccc3)cc2)ccc1Cl | 48 | 31 | -1 | 15 | 2
O=C(CNc1ccccc1)Nc1cccc2ccccc12 | x | 1 | x | -3 | -1
O=C(CC1C(=O)N(c2ccccc2)C(=S)N1c1ccccc1)c1ccccc1 (stereo unspecified) | 37 | 1 | 0 | -8 | -7
COc1cc(C(=O)Oc2c(CN3CCOCC3)cc(Cl)c3cccnc23)cc(OC)c1OC | 100* | -6 | -1 | 30 | x
Cc1ccc(S(=O)(=O)N(CC(=O)Nc2cccc(C(F)(F)F)c2)C(=O)N2CCN(C)CC2)cc1 | x | -2 | x | -7 | x
CCOC(=O)C1(CCOc2ccccc2)CCN(Cc2ccc(OCCO)cc2)CC1 | x | 1 | x | 12 | -1
SMILES | Lmaj promast | MPTP block | DTT redox prof | T cruzi repl | Hep lipid drop
CC(=O)c1ccc(C(=O)N2CCC(CO)(Cc3cccc(C(F)(F)F)c3)CC2)cc1 | 7 | -1 | -1 | -28 | -5
CCCCN1C(=O)C(=Nc2cccc3cnccc23)c2ccccc21 | 77* | 1 | -2 | 15 | -1
CCn1c(CC(=O)Nc2ccccc2Cl)nnc1SCC(=O)NC1CCCC1 | x | -1 | x | 2 | -11
COC(C(=O)Nc1ccnn1C1CCN(Cc2ccc(C)s2)CC1)c1ccccc1 (stereo unspecified) | x | 1 | x | 7 | -6
CC1CCC(NC(=O)c2cccc(S(=O)(=O)N3CCN(C)CC3)c2)CC1 (stereo unspecified) | x | 0 | x | -16 | x
O=C(c1ccc(Cn2c(=O)[nH]c3ccccc3c2=O)cc1)N1CCN(c2ccccn2)CC1 | 44 | 0 | 0 | -4 | -67
Cc1ccc(N(C)C(=O)N2CCN(S(=O)(=O)c3c(C)cc(C)cc3C)CC2)cc1 | 98* | 6 | 0 | 17 | 12

From PubChem BioAssay
